Test results from ChEMBL document CHEMBL1150425, “Parallel one-pot synthesis and structure-activity relationship study of symmetric formimidoester disulfides as a novel class of potent non-nucleoside HIV-1 reverse transcriptase inhibitors” (Bioorg Med Chem, 2008).
Active and inactive are the calls of the source. The calls are words filed in the database; no cut-off is given here.

Legend:
[1] = Cytotoxicity against human MT4 cells by MTT method; assay type: cell-based
Procedure, shortened: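 Mock-infected MT-4 cells, run in parallel with the antiviral test; CC50 = concentration reducing viability by 50%, read by MTT. Triplicate samples.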

[2] = system: Human immunodeficiency virus 1; experiment: Antiviral activity against HIV1 in MT4 cells assessed as reduction of virus induced cytopathogenicity by MTT method; assay type: functional, organism-based; conditions: Human immunodeficiency virus 1, MT4
Procedure, shortened: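 MT-4 cells infected with wild-type HIV-1; EC50 = concentration giving 50% protection of cells from virus-induced cytopathogenicity, viability read by MTT. Triplicate samples.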

[3] = Selectivity index, ratio of CC50 for human MT4 cells to EC50 for HIV1 cells; assay type: toxicity, cell-based; conditions: read-out: Ratio CC50/EC50
Procedure, shortened: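 Ratio of CC50 (mock-infected MT-4 viability, MTT) to EC50 (50% protection of MT-4 cells from HIV-1 cytopathogenicity, MTT), both taken from the same parallel cell-based run.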

[4] = target: Human immunodeficiency virus type 1 reverse transcriptase (Human immunodeficiency virus 1, UniProt Q72547); experiment: Inhibition of HIV1 virion-associated reverse transcriptase
[5] = system: Human immunodeficiency virus 1; experiment: Antiviral activity against HIV1 with reverse transcriptase Y181C mutation; assay type: functional, organism-based
Procedure, shortened: (§1)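 MT-4 cells infected with the mutant HIV-1 strain; protection from virus-induced cytopathogenicity read by MTT. EC50 is the concentration (µM) giving 50% protection. Cytotoxicity was assayed in parallel on mock-infected MT-4 cells by MTT. Triplicate samples.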

[6] = system: Human immunodeficiency virus 1; experiment: Antiviral activity against HIV1 with reverse transcriptase K103R mutation; assay type: functional, organism-based; procedure, shortened: as §1

IC50 [4] [µM]	SMILES	CC50 [1] [µM]	EC50 [2] [µM]	selectivity ratio [3]	EC50 [5] [µM]	Activity [6]	EC50 [6] [µM]
	O=C1c2ccccc2C(=O)N1CCO/C(=N\c1ccccc1F)SS/C(=N/c1ccccc1F)OCCN1C(=O)c2ccccc2C1=O	43	1.2	36			
	O=C1c2ccccc2C(=O)N1CCO/C(=N\c1c(F)cc(F)cc1F)SS/C(=N/c1c(F)cc(F)cc1F)OCCN1C(=O)c2ccccc2C1=O	39	1.2	33			
	O=C1c2ccccc2C(=O)N1CCO/C(=N\c1cccc(Cl)c1)SS/C(=N/c1cccc(Cl)c1)OCCN1C(=O)c2ccccc2C1=O	36	0.4	90			
	O=C1c2ccccc2C(=O)N1CCO/C(=N\c1cc(F)cc(F)c1)SS/C(=N/c1cc(F)cc(F)c1)OCCN1C(=O)c2ccccc2C1=O	37	> 37	< 1			
	Cc1ccc(/N=C(\OCCN2C(=O)c3ccccc3C2=O)SS/C(=N/c2ccc(C)c(Cl)c2)OCCN2C(=O)c3ccccc3C2=O)cc1Cl	> 100	0.2	> 500			
1.06	S=C(NCCc1ccccn1)Nc1ccc(Br)cn1 [TROVIRDINE]			3000			
	O=C1c2ccccc2C(=O)N1CCO/C(=N\c1cccc(F)c1)SS/C(=N/c1cccc(F)c1)OCCN1C(=O)c2ccccc2C1=O	38	5	7.6			
	COc1cccc(/N=C(\OCCN2C(=O)c3ccccc3C2=O)SS/C(=N/c2cccc(OC)c2)OCCN2C(=O)c3ccccc3C2=O)c1	80	1.3	61			
	Cc1cc(Br)cc(C)c1/N=C(\OCCN1C(=O)c2ccccc2C1=O)SS/C(=N/c1c(C)cc(Br)cc1C)OCCN1C(=O)c2ccccc2C1=O	> 100	> 100				
	O=C1c2ccccc2C(=O)N1CCO/C(=N\c1cccc(Br)c1)SS/C(=N/c1cccc(Br)c1)OCCN1C(=O)c2ccccc2C1=O	89	6	15			
	Cc1cc(Br)ccc1/N=C(\OCCN1C(=O)c2ccccc2C1=O)SS/C(=N/c1ccc(Br)cc1C)OCCN1C(=O)c2ccccc2C1=O	80	1.8	44	35	inactive	
	O=C1c2ccccc2C(=O)N1CCO/C(=N\c1ccc(Cl)cc1)SS/C(=N/c1ccc(Cl)cc1)OCCN1C(=O)c2ccccc2C1=O	88	0.02	5500			
	c1ccc(CCO/C(=N\c2ccccc2)SS/C(=N/c2ccccc2)OCCc2ccccc2)cc1	70	11	6.4			
	O=C1c2ccccc2C(=O)N1CCO/C(=N\C1CC1)SS/C(=N/C1CC1)OCCN1C(=O)c2ccccc2C1=O	> 100	> 100				
	O=C1c2ccccc2C(=O)N1CCO/C(=N\c1ccc(Cl)c(C(F)(F)F)c1)SS/C(=N/c1ccc(Cl)c(C(F)(F)F)c1)OCCN1C(=O)c2ccccc2C1=O	> 100	28	> 3.6			
0.74	O=C1c2ccccc2C(=O)N1CCO/C(=N\c1ccc(Br)cc1)SS/C(=N/c1ccc(Br)cc1)OCCN1C(=O)c2ccccc2C1=O	42	0.01	4200			
	Cc1cc(C)cc(/N=C(\OCCN2C(=O)c3ccccc3C2=O)SS/C(=N/c2cc(C)cc(C)c2)OCCN2C(=O)c3ccccc3C2=O)c1	> 100	3	> 33			
	O=C1c2ccccc2C(=O)N1CCO/C(=N\c1cccc(C(F)(F)F)c1)SS/C(=N/c1cccc(C(F)(F)F)c1)OCCN1C(=O)c2ccccc2C1=O	22	2.3	9.6			
	O=C1c2ccccc2C(=O)N1CCO/C(=N\c1cccc([N+](=O)[O-])c1)SS/C(=N/c1cccc([N+](=O)[O-])c1)OCCN1C(=O)c2ccccc2C1=O	> 100	0.7	> 143			
	Cc1ccc(/N=C(\OCCN2C(=O)c3ccccc3C2=O)SS/C(=N/c2ccc(C)cc2)OCCN2C(=O)c3ccccc3C2=O)cc1	21	0.04	525			
	O=C1c2ccccc2C(=O)N1CCO/C(=N\c1ccc([N+](=O)[O-])cc1)SS/C(=N/c1ccc([N+](=O)[O-])cc1)OCCN1C(=O)c2ccccc2C1=O	> 100	0.07	> 1430	57		62
	COc1ccc(/N=C(\OCCN2C(=O)c3ccccc3C2=O)SS/C(=N/c2ccc(OC)cc2)OCCN2C(=O)c3ccccc3C2=O)cc1	90	0.06	1500			

IC50 [4] [µM]	SMILES	CC50 [1] [µM]	EC50 [2] [µM]	selectivity ratio [3]	EC50 [5] [µM]	Activity [6]	EC50 [6] [µM]
	O=C1c2ccccc2C(=O)N1CCO/C(=N\c1cc(F)ccc1F)SS/C(=N/c1cc(F)ccc1F)OCCN1C(=O)c2ccccc2C1=O	52	1.3	40			
	O=C1c2ccccc2C(=O)N1CCO/C(=N\Cc1ccccc1)SS/C(=N/Cc1ccccc1)OCCN1C(=O)c2ccccc2C1=O	> 100	7	> 14			
	O=C1c2ccccc2C(=O)N1CCO/C(=N\c1ccc(Cl)c([N+](=O)[O-])c1)SS/C(=N/c1ccc(Cl)c([N+](=O)[O-])c1)OCCN1C(=O)c2ccccc2C1=O	18	0.07	257			
	O=C1c2ccccc2C(=O)N1CCO/C(=N\c1ccc(F)cc1F)SS/C(=N/c1ccc(F)cc1F)OCCN1C(=O)c2ccccc2C1=O	27	0.05	541			
	O=C1c2ccccc2C(=O)N1CCO/C(=N\c1ccccc1)SS/C(=N/c1ccccc1)OCCN1C(=O)c2ccccc2C1=O	80	0.35	229			
	Cc1ccc2c(c1)C(=O)N(CCO/C(=N\c1ccc(Br)cc1)SS/C(=N/c1ccc(Br)cc1)OCCN1C(=O)c3ccc(C)cc3C1=O)C2=O	> 100	1.3	> 77			
	O=C1c2ccccc2C(=O)N1CCO/C(=N\c1cccc(Cl)c1Cl)SS/C(=N/c1cccc(Cl)c1Cl)OCCN1C(=O)c2ccccc2C1=O	37	18	2.1			
	Cc1ccccc1/N=C(\OCCN1C(=O)c2ccccc2C1=O)SS/C(=N/c1ccccc1C)OCCN1C(=O)c2ccccc2C1=O	11	> 11	< 1			
	O=C1c2ccccc2C(=O)N1CCO/C(=N\c1ccc(Cl)cc1Cl)SS/C(=N/c1ccc(Cl)cc1Cl)OCCN1C(=O)c2ccccc2C1=O	> 100	4	> 25			
	O=C1c2ccccc2C(=O)N1CCO/C(=N\c1cc(Cl)cc(Cl)c1)SS/C(=N/c1cc(Cl)cc(Cl)c1)OCCN1C(=O)c2ccccc2C1=O	42	> 42	< 1			
	O=C1c2ccccc2C(=O)N1CCO/C(=N\c1ccc(I)cc1)SS/C(=N/c1ccc(I)cc1)OCCN1C(=O)c2ccccc2C1=O	48	0.03	1600			
	O=C1c2ccccc2C(=O)N1CCCO/C(=N\c1ccc(Br)cc1)SS/C(=N/c1ccc(Br)cc1)OCCCN1C(=O)c2ccccc2C1=O	> 100	> 100				
	O=C1Nc2ccc(Cl)cc2C(C#CC2CC2)(C(F)(F)F)O1 (single isomer, unassigned) [EFAVIRENZ]				0.01		0.04
	O=C1c2ccccc2C(=O)N1CCO/C(=N\c1ccc(Cl)c(Cl)c1)SS/C(=N/c1ccc(Cl)c(Cl)c1)OCCN1C(=O)c2ccccc2C1=O	> 100	7	> 14			
	O=C1c2ccccc2C(=O)N1CCO/C(=N\c1ccc(C(F)(F)F)cc1)SS/C(=N/c1ccc(C(F)(F)F)cc1)OCCN1C(=O)c2ccccc2C1=O	> 100	0.1	> 1000			
	N#Cc1ccc(/N=C(\OCCN2C(=O)c3ccccc3C2=O)SS/C(=N/c2ccc(C#N)cc2)OCCN2C(=O)c3ccccc3C2=O)cc1	> 100	0.1	> 1000			
	O=C1c2ccccc2C(=O)N1CCO/C(=N\c1cc(Cl)ccc1Cl)SS/C(=N/c1cc(Cl)ccc1Cl)OCCN1C(=O)c2ccccc2C1=O	> 100	> 100				
	CC(=O)c1ccc(/N=C(\OCCN2C(=O)c3ccccc3C2=O)SS/C(=N/c2ccc(C(C)=O)cc2)OCCN2C(=O)c3ccccc3C2=O)cc1	> 100	24	> 4.2			
	O=C1c2ccccc2C(=O)N1CCO/C(=N\c1ccc(F)cc1)SS/C(=N/c1ccc(F)cc1)OCCN1C(=O)c2ccccc2C1=O	29	0.02	1450			
	O=C1c2ccccc2C(=O)N1CCO/C(=N\c1cccc2ccccc12)SS/C(=N/c1cccc2ccccc12)OCCN1C(=O)c2ccccc2C1=O	> 100	8	> 13			
	O=C1c2ccccc2C(=O)N1CCO/C(=N\c1ccccc1Cl)SS/C(=N/c1ccccc1Cl)OCCN1C(=O)c2ccccc2C1=O	9	> 9	< 1			
